From ChEMBL document CHEMBL4680235, “Structure-based discovery of novel 4-(2-fluorophenoxy)quinoline derivatives as c-Met inhibitors using isocyanide-involved multicomponent reactions” (Eur J Med Chem, 2020)

Columns and labels:
HT-29 [1] = experiment: Antiproliferative activity against human HT-29 cells assessed as reduction in cell viability measured after 72 hrs by MTT assay; conditions: HT-29, 72 h
MDA-MB-231 [2] = experiment: Antiproliferative activity against human MDA-MB-231 cells assessed as reduction in cell viability measured after 72 hrs by MTT assay; conditions: MDA-MB-231, 72 h
MKN-45 = experiment: Antiproliferative activity against human MKN-45 cells assessed as reduction in cell viability measured after 72 hrs by MTT assay; conditions: MKN-45, 72 h
NCI-H460 [3] = experiment: Antiproliferative activity against human NCI-H460 cells assessed as reduction in cell viability measured after 72 hrs by MTT assay; conditions: NCI-H460, 72 h
[4] = molecular target: Hepatocyte growth factor receptor (Homo sapiens, UniProt P08581); experiment: Inhibition of c-MET (unknown origin) using poly (Glu, Tyr) 4:1 as substrate measured after 30 mins by HTRF assay
Sequence of Hepatocyte growth factor receptor (P08581 whole entry): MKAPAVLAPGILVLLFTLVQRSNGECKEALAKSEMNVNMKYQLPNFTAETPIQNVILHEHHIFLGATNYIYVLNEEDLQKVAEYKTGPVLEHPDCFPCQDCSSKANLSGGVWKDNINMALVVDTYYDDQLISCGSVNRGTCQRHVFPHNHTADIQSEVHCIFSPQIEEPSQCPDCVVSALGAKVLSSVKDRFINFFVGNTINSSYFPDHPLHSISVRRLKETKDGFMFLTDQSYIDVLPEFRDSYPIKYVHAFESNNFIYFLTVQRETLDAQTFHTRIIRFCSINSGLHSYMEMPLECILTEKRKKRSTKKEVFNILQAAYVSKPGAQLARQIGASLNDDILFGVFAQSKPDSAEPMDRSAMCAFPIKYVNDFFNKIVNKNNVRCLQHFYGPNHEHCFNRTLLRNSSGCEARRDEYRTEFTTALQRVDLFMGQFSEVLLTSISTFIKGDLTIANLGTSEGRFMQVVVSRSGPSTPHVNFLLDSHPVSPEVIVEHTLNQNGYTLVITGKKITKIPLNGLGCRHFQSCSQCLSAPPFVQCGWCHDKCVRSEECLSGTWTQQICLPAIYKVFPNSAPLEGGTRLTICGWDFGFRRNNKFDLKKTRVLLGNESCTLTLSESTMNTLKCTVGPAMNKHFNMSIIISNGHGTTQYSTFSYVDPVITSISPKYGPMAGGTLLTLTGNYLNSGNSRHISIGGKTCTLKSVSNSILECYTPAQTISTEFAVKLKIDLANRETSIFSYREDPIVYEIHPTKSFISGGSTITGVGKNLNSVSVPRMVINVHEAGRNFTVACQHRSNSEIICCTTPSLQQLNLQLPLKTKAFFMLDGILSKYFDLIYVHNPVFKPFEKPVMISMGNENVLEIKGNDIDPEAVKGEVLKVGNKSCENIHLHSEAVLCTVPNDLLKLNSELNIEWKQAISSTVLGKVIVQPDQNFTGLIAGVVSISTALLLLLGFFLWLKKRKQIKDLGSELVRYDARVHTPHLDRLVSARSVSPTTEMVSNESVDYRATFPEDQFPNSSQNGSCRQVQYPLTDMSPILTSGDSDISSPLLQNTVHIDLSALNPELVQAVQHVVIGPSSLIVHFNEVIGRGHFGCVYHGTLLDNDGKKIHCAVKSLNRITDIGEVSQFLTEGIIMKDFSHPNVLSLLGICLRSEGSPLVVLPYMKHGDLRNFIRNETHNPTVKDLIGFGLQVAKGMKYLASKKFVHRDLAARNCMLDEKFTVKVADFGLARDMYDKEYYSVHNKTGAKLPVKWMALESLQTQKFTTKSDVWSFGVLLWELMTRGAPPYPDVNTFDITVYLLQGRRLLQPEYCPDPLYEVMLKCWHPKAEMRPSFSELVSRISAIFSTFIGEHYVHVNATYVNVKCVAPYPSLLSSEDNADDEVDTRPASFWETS

NCI-H460 [5] = experiment: Potency index, ratio of foretinib IC50 to test compound IC50 for antiproliferative activity against human NCI-H460 cells; type: functional
[6] = molecular target: T1, Receptor-type tyrosine-protein kinase FLT3 (Homo sapiens, UniProt P36888); experiment: Inhibition of FLT3 (unknown origin)
T1 sequence (P36888 whole entry): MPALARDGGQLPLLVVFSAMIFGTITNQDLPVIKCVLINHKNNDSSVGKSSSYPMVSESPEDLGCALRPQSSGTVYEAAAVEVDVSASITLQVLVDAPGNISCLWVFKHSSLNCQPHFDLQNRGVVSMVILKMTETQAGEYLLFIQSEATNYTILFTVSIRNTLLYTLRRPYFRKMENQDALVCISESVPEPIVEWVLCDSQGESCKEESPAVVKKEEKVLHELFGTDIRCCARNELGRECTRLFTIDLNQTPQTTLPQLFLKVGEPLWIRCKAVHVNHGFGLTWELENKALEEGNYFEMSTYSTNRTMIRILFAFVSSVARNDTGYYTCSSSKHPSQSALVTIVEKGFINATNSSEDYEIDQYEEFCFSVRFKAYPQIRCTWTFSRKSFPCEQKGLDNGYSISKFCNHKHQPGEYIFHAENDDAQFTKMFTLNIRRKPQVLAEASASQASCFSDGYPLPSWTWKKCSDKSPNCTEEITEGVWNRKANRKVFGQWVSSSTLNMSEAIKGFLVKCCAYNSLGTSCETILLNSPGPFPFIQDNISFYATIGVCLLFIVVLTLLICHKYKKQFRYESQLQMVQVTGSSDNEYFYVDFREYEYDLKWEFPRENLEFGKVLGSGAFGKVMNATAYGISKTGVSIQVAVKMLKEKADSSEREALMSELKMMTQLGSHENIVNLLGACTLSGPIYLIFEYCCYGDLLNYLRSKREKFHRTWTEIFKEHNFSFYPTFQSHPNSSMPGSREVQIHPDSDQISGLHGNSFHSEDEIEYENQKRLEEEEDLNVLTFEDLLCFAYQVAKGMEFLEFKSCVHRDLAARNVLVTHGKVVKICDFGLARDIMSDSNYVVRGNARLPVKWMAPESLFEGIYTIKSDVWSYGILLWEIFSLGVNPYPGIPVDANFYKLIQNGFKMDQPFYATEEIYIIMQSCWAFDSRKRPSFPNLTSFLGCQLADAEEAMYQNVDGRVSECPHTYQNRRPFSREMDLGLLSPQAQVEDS

MDA-MB-231 [7] = experiment: Potency index, ratio of foretinib IC50 to test compound IC50 for antiproliferative activity against human MDA-MB-231 cells; type: functional
[8] = molecular target: Vascular endothelial growth factor receptor 3 (Homo sapiens, UniProt P35916); experiment: Inhibition of Flt4 (unknown origin)
Sequence of Vascular endothelial growth factor receptor 3 (P35916 whole entry): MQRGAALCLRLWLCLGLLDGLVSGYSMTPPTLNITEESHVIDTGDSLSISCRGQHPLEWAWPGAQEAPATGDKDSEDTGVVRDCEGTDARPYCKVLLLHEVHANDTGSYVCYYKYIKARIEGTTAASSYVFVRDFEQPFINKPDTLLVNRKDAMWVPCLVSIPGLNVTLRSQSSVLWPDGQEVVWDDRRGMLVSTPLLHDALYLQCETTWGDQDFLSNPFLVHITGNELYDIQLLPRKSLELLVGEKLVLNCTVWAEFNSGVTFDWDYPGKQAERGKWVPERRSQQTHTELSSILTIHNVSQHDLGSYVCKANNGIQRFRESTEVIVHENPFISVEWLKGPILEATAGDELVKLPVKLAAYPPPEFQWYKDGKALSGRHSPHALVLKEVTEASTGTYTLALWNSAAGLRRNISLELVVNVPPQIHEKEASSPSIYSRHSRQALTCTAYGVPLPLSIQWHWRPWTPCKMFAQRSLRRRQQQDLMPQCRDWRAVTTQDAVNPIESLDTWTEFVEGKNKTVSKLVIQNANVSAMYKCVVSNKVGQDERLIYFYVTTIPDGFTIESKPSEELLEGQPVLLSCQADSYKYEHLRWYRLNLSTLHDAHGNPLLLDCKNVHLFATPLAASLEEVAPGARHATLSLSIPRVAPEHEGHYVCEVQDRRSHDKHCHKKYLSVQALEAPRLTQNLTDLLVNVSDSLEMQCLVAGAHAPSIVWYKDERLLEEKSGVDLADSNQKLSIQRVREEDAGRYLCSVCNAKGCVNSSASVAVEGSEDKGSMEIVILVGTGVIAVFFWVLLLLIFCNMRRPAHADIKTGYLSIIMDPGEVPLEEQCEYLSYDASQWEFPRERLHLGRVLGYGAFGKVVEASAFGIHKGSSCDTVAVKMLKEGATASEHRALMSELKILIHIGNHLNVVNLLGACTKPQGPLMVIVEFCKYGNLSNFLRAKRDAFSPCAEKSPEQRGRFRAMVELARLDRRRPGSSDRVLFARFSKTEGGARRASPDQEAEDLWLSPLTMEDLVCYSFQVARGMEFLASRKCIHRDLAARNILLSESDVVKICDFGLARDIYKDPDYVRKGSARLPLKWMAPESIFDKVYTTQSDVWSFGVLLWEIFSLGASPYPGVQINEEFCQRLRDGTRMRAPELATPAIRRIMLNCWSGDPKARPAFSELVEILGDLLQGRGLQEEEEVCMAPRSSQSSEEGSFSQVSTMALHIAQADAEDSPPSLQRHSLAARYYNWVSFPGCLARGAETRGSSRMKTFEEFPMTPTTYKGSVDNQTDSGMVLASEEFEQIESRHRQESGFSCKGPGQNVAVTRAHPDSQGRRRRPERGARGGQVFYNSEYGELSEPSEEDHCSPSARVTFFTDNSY
In short: (§1)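 HTRF kinase assay with purified kinase protein on preloaded poly(Glu,Tyr) 4:1 substrate, 20 mg/mL. ATP at 10 mM (solution added) in buffer of 50 mM HEPES pH 7.0 with DTT, MgCl₂, MnCl₂ and 0.1% NaN₃. Compounds diluted in 1% DMSO. Reaction ran 30 min at 25 °C. Percent inhibition computed against no-enzyme (min) and full-activity (max) wells. IC50 taken from the inhibition curves.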

[9] = molecular target: Vascular endothelial growth factor receptor 2 (Homo sapiens, UniProt P35968); experiment: Inhibition of VEGFR2 (unknown origin)
Sequence of Vascular endothelial growth factor receptor 2 (P35968 whole entry): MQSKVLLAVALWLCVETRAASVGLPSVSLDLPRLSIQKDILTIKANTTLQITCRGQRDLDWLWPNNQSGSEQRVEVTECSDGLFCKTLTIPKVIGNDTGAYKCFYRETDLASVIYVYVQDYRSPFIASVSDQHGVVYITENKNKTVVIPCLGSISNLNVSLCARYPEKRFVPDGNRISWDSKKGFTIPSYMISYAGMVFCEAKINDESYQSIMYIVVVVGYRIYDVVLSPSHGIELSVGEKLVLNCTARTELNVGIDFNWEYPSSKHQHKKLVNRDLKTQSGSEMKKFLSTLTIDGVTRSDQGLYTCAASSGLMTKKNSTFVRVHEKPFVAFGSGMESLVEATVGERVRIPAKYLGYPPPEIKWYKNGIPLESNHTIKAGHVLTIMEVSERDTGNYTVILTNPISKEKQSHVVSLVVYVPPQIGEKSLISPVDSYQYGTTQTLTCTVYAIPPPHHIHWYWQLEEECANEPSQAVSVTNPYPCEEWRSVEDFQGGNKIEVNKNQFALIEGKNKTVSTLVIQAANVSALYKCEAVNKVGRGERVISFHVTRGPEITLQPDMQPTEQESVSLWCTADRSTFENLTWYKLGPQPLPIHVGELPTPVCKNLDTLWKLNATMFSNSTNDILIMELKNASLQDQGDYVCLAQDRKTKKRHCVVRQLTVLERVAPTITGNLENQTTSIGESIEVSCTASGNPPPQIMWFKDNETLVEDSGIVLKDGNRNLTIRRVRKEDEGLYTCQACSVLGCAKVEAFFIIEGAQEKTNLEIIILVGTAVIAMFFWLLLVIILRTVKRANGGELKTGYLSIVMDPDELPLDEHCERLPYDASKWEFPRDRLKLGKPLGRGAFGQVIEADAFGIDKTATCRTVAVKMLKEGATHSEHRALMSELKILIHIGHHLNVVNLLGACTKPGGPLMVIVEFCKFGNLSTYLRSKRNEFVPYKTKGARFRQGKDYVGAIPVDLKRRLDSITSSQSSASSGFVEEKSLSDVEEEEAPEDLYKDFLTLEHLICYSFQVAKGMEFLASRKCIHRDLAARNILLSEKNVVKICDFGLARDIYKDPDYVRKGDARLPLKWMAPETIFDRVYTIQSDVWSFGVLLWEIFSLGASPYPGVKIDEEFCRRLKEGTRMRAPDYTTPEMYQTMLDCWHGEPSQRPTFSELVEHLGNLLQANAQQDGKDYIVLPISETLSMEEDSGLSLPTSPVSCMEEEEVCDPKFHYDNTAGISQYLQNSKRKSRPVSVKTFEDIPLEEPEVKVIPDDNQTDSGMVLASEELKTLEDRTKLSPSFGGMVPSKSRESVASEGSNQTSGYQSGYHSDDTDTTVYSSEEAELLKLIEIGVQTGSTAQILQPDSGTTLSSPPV

NCI-H460 [10] = experiment: Antiproliferative activity against human NCI-H460 cells assessed as reduction in cell viability hrs by MTT assay; type: functional, cell-based; conditions: TDE = time-dependent effect
HT-29 [11] = experiment: Potency index, ratio of foretinib IC50 to test compound IC50 for antiproliferative activity against human HT-29 cells; type: functional
[12] = molecular target: Epidermal growth factor receptor (Homo sapiens, UniProt P00533); experiment: Inhibition of EGFR (unknown origin); in short: as §1
[13] = molecular target: Mast/stem cell growth factor receptor Kit (Homo sapiens, UniProt P10721); experiment: Inhibition of c-Kit (unknown origin); in short: as §1
Sequence of Mast/stem cell growth factor receptor Kit (P10721 whole entry): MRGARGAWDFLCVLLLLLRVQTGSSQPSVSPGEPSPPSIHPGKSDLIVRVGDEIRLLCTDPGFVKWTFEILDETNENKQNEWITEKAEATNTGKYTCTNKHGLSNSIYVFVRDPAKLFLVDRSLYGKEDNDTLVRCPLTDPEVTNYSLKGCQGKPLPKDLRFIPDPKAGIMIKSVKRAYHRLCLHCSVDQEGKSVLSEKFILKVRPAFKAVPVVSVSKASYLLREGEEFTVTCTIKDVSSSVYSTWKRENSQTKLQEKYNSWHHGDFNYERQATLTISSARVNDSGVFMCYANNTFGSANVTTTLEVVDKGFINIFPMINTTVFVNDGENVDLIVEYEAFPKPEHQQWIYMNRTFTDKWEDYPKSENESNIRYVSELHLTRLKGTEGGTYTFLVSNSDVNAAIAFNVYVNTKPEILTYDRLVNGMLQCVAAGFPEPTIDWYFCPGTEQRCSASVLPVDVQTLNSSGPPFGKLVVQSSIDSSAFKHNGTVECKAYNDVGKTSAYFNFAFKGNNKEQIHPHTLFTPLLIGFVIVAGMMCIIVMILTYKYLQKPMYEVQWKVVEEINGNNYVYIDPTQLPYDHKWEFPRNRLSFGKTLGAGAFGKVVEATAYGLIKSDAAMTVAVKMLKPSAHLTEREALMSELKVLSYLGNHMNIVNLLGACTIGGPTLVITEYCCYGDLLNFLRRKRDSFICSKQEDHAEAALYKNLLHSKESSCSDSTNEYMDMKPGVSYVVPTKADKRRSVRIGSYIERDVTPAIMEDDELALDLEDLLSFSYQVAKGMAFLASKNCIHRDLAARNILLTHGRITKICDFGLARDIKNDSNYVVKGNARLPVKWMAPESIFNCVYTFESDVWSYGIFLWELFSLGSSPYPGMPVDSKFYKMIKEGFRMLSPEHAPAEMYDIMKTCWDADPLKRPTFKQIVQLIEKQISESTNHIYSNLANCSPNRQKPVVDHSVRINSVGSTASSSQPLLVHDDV

[14] = molecular target: Macrophage-stimulating protein receptor (Homo sapiens, UniProt Q04912); experiment: Inhibition of Ron (unknown origin); in short: as §1

SMILES | IC50 (HT-29 [1]) | IC50 (MDA-MB-231 [2]) | IC50 (MKN-45) | IC50 (NCI-H460 [3]) | further results
COc1cc2nccc(Oc3ccc(NC(=O)C(C)OC(=O)c4cccs4)cc3F)c2cc1OC (stereo unspecified) | 4020 nM | 8240 nM | 6390 nM | 2460 nM | –
COc1cc2nccc(Oc3ccc(NC(=O)C(OC(=O)c4ccccc4Cl)C(C)(C)C)cc3F)c2cc1OC (stereo unspecified) | 290 nM | 760 nM | 460 nM | 220 nM | –
COc1cc2nccc(Oc3ccc(NC(=O)C(C)OC(=O)C4CCCC4)cc3F)c2cc1OC (stereo unspecified) | 24600 nM | – | 28200 nM | 15200 nM | –
COc1cc2nccc(Oc3ccc(NC(=O)C(OC(=O)c4ccccc4)C4CCCCC4)cc3F)c2cc1OC (stereo unspecified) | 15600 nM | 18000 nM | 20500 nM | 10300 nM | –
COc1cc2nccc(Oc3ccc(NC(=O)C(OC(=O)c4ccc(C(C)(C)C)cc4)C(C)(C)C)cc3F)c2cc1OC (stereo unspecified) | 2450 nM | 4450 nM | 3950 nM | 2060 nM | –
COc1cc2nccc(Oc3ccc(NC(=O)[C@@H](OC(=O)c4ccc(F)cc4)C(C)(C)C)cc3F)c2cc1OC | – | – | – | – | IC50 [4]: 2.49 nM
COc1cc2nccc(Oc3ccc(NC(=O)C(OC(=O)c4ccco4)C(C)(C)C)cc3F)c2cc1OC (stereo unspecified) | 2960 nM | 3560 nM | – | 2680 nM | –
COc1cc2nccc(Oc3ccc(NC(=O)C(OC(=O)c4ccccc4)c4ccccc4)cc3F)c2cc1OC (stereo unspecified) | 25600 nM | – | – | 22400 nM | –
COc1cc2nccc(Oc3ccc(NC(=O)C(N(C(=O)c4ccc(F)cc4)C4CCCCC4)C(C)(C)C)cc3F)c2cc1OC (stereo unspecified) | 5350 nM | 8480 nM | 6650 nM | 4340 nM | –
COc1cc2nccc(Oc3ccc(NC(=O)C(OC(=O)c4ccccc4)C(C)(C)C)cc3F)c2cc1OC (stereo unspecified) | 450 nM | 650 nM | 560 nM | 400 nM | –
COc1cc2nccc(Oc3ccc(NC(=O)C(C)OC(=O)c4ccccc4)cc3F)c2cc1OC (stereo unspecified) | 1920 nM | 3210 nM | 2390 nM | 1290 nM | –
COc1ccc(C(=O)OC(C(=O)Nc2ccc(Oc3ccnc4cc(OC)c(OC)cc34)c(F)c2)C(C)(C)C)cc1 (stereo unspecified) | 1540 nM | 2580 nM | 1860 nM | 1250 nM | –
COc1cc2nccc(Oc3ccc(NC(=O)C(N(C(=O)c4ccc(F)cc4)C(C)(C)C)C(C)(C)C)cc3F)c2cc1OC (stereo unspecified) | 1450 nM | 1700 nM | 1580 nM | 1300 nM | –
COc1ccc(N(C(=O)c2ccc(F)cc2)C(C(=O)Nc2ccc(Oc3ccnc4cc(OC)c(OC)cc34)c(F)c2)C(C)(C)C)cc1OC (stereo unspecified) | 6210 nM | 8870 nM | 7520 nM | 6420 nM | –
COc1cc2nccc(Oc3ccc(NC(=O)C(OC(=O)C4CCCC4)C(C)(C)C)cc3F)c2cc1OC (stereo unspecified) | 9270 nM | 14000 nM | 11500 nM | 11600 nM | –
COc1cc2nccc(Oc3ccc(NC(=O)C(OC(=O)c4ccc(F)cc4)C(C)(C)C)cc3F)c2cc1OC (racemic) | 200 nM | 420 nM | 260 nM | 140 nM | Ratio IC50 (NCI-H460 [5]): 1.7; IC50 [6]: 6.15 nM; Ratio IC50 (MDA-MB-231 [7]): 1.6; IC50 [8]: 540 nM; IC50 [9]: 295 nM; Activity (NCI-H460 [10]): Tde; Ratio IC50 (HT-29 [11]): 1.3; IC50 [12]: > 10 µM; IC50 [13]: 4.42 nM; IC50 [4]: 2.43 nM; IC50 [14]: 18.6 nM
COc1cc2nccc(Oc3ccc(NC(=O)C(OC(=O)c4cccc(Cl)c4)C(C)(C)C)cc3F)c2cc1OC (stereo unspecified) | 390 nM | 860 nM | 600 nM | 310 nM | –

SMILES | IC50 (HT-29 [1]) | IC50 (MDA-MB-231 [2]) | IC50 (MKN-45) | IC50 (NCI-H460 [3]) | further results
COc1cc2nccc(Oc3ccc(NC(=O)C(OC(=O)c4ccc(C(F)(F)F)cc4)C(C)(C)C)cc3F)c2cc1OC (stereo unspecified) | 2160 nM | 3520 nM | 2870 nM | 1840 nM | –
COc1cc2nccc(Oc3ccc(NC(=O)C(OC(=O)c4ccc(Cl)cc4)C(C)(C)C)cc3F)c2cc1OC (stereo unspecified) | 240 nM | 480 nM | 320 nM | 200 nM | –
COc1cc2nccc(Oc3ccc(NC(=O)C(OC(=O)c4cc(OC)c(OC)c(OC)c4)C(C)(C)C)cc3F)c2cc1OC (stereo unspecified) | 3030 nM | 4920 nM | 3870 nM | 2700 nM | –
COc1cc2nccc(Oc3ccc(NC(=O)C(N(C(=O)c4ccc(F)cc4)c4ccc(F)cc4)C(C)(C)C)cc3F)c2cc1OC (stereo unspecified) | 10200 nM | 14800 nM | 12400 nM | 8420 nM | –
COc1cc2nccc(Oc3ccc(NC(=O)C(OC(=O)c4ccccc4F)C(C)(C)C)cc3F)c2cc1OC (stereo unspecified) | 240 nM | 440 nM | 380 nM | 210 nM | –
COc1cc2nccc(Oc3ccc(NC(=O)C(OC(=O)c4cccs4)C(C)(C)C)cc3F)c2cc1OC (stereo unspecified) | 1260 nM | 1890 nM | 1700 nM | 960 nM | –
COc1cc2nccc(Oc3ccc(NC(=O)C(OC(=O)c4ccc(C)cc4)C(C)(C)C)cc3F)c2cc1OC (stereo unspecified) | 850 nM | 1420 nM | 1080 nM | 780 nM | –
COc1cc2nccc(Oc3ccc(NC(=O)C(OC(=O)c4ccc(Cl)c(Cl)c4)C(C)(C)C)cc3F)c2cc1OC (stereo unspecified) | 900 nM | 1560 nM | 1120 nM | 780 nM | –
COc1cc2nccc(Oc3ccc(NC(=O)[C@H](OC(=O)c4ccc(F)cc4)C(C)(C)C)cc3F)c2cc1OC | – | – | – | – | IC50 [4]: 2.56 nM
CCCCN(C(=O)c1ccc(F)cc1)C(C(=O)Nc1ccc(Oc2ccnc3cc(OC)c(OC)cc23)c(F)c1)C(C)(C)C (stereo unspecified) | 520 nM | 860 nM | 680 nM | 470 nM | –
COc1cc2nccc(Oc3ccc(NC(=O)C(OC(=O)c4cccc(F)c4)C(C)(C)C)cc3F)c2cc1OC (stereo unspecified) | 300 nM | 490 nM | 540 nM | 260 nM | –
COc1cc2nccc(Oc3ccc(NC(=O)C(OC(=O)c4ccc5ccccc5c4)C(C)(C)C)cc3F)c2cc1OC (stereo unspecified) | 4380 nM | 6750 nM | – | 3340 nM | –
CCCC(OC(=O)c1ccccc1)C(=O)Nc1ccc(Oc2ccnc3cc(OC)c(OC)cc23)c(F)c1 (stereo unspecified) | 1240 nM | 2480 nM | 1870 nM | 890 nM | –
COc1cc2nccc(Oc3ccc(NC(=O)C(N(C(=O)c4ccc(F)cc4)c4ccccc4)C(C)(C)C)cc3F)c2cc1OC (stereo unspecified) | 9270 nM | 14000 nM | 11500 nM | 7560 nM | –
COc1cc2nccc(Oc3ccc(NC(=O)C(NC(=O)c4ccc(F)cc4)C(C)(C)C)cc3F)c2cc1OC (stereo unspecified) | 440 nM | 960 nM | 650 nM | 380 nM | –
COc1cc2nccc(Oc3ccc(NC(=O)C(OC(=O)c4ccc(Br)cc4)C(C)(C)C)cc3F)c2cc1OC (stereo unspecified) | 560 nM | 900 nM | 750 nM | 480 nM | –
COc1cc2nccc(Oc3ccc(NC(=O)C(C)OC(=O)c4ccc5ccccc5c4)cc3F)c2cc1OC (stereo unspecified) | 11600 nM | 13300 nM | 15600 nM | 9430 nM | –
